Compound activity from PubChem.
APJ antag = antagonists of human APJ apelin receptor. P35414. CHO-K1 APJ beta-arrestin complementation, luminescence. inhibition, % at 20 µM. actives 0.32% (n = 330,000). AID 2521;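 active = inhibition above about 40% at 20 µM, limit read from the data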;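 also: cells challenged with 10 nM apelin-13 agonist together with compound; plate controls were apelin-13 plus DMSO wells for no effect and DMSO wells lacking apelin-13 for full effect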
APJ ag = agonists of human APJ apelin receptor. P35414. CHO-K1 APJ PathHunter beta-arrestin, luminescence; 0% DMSO wells, 100% apelin. activation, % at 20 µM. actives 0.11% (n = 330,000). AID 2520;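 active = activation more than six SD over the plate average, tested at 20 µM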;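 also: 0% = DMSO alone and 100% = apelin-13 at 10 nM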
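Assay system: engineered CHO-K1 APJ arrestin reporter cells; Amount: 1000 CHO-K1 reporter cells seeded per well; Dosing: one dose, 20 µM compound, 1% DMSO; Times: compound stimulation 90 min at 25 °C, detection 60 min; Measured by: luminescent beta-gal fragment complementation, chemiluminescent substrate; Read-out: APJ–arrestin association signal; Controls: DMSO vs Apelin-13 10 nM.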
CXCR6 inh = blocks human CXCR6 beta-arrestin recruitment; CHO-K1 PathHunter CXCR6 beta-arrestin, luminescence; actives 0.36% (n = 360,000); AID 602244; inhibition, % at 20 µM; in the data active = inhibition above about 34%, passing the limit was not always enough;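 also: antagonist mode with CXCL16 agonist at 10 nM final; 0% = 10 nM CXCL16 with DMSO and 100% = unstimulated wells without agonist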
EBI2 antag = EBI2 (human) antagonism; actives 0.81% (n = 360,000); EBI2 beta-arrestin recruitment, luminescence, 7a,25-OHC stimulated; inhibition, % at 5 µM; in the data active = inhibition above about 38%;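 also: enzyme fragment complementation signal reports receptor beta-arrestin coupling in cells; 0% = agonist plus DMSO wells and 100% = wells without agonist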
CCR6 antagonist = blocks CCL20-driven beta-arrestin recruitment at human CCR6 | CHO-K1 CCR6 PathHunter beta-arrestin, luminescence, CCL20-stimulated | actives 0.49% (n = 340,000) | inhibition, % at 20 µM | AID 493098 | P51684;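 active = compounds whose inhibition of the agonist-driven luminescence signal at 20 µM reaches about 50%, limit read from the data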;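 also: cells stimulated with CCL20 at 14 nM final; plate controls were DMSO with CCL20 for no effect and DMSO without agonist for full effect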
m5-HT2A agonist = activates the mouse 5-HT2A serotonin receptor | P35363 | CHO-K1 mHTR2A beta-arrestin complementation, luminescence; percent of 30 µM serotonin response | activation, % at 7.6 µM | actives 0.66% (n = 360,000);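 active = activation above a run cutoff, the mean activation of all tested compounds plus 3 SD, cut at about 14% in these data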;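 also: 0% = plate median of compound wells and 100% = 30 µM serotonin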
Target sequence (P35363 whole entry, looked up): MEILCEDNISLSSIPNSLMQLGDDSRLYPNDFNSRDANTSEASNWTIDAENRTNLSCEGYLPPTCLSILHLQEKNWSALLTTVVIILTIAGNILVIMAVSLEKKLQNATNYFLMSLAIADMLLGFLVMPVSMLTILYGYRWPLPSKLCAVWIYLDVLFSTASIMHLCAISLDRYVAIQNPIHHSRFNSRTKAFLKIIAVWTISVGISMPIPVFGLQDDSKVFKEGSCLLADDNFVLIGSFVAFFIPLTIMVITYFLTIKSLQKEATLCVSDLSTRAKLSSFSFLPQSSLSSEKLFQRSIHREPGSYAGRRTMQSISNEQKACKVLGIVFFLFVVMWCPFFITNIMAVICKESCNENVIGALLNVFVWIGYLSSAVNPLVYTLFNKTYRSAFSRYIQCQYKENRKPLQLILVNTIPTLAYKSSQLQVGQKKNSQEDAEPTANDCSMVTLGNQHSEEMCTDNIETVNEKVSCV
CXCR6 antag conf = CXCR6 antagonism confirmation, single concentration | actives 65% (n = 700) | CHO-K1 CXCR6 PathHunter beta-arrestin, luminescence | inhibition, % at 20 µM | shares compounds with CXCR6 inh;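 active = mean inhibition over four retests above 40%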;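 also: receptor stimulated with 10 nM CXCL16 agonist; beta-galactosidase fragment complementation upon beta-arrestin recruitment to receptor; plate controls were CXCL16 plus DMSO for no effect and DMSO without CXCL16 for full effect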
Starred values were filed as active, the others as inactive. In the library only some 2.2% were active in any assay of this set; here they are far more common.

Screening COc1cccc(N2CCN(C(=O)c3ccc(OC)c(S(=O)(=O)NC4CC4)c3)CC2)c1 returned CXCR6 inh 0.3, EBI2 antag -6.6 and m5-HT2A agonist -4.7.
`O=C(c1ccco1)N1CCN(Cc2cn[nH]c2-c2ccc(F)cc2F)CC1` gave APJ antag 11.7, APJ ag 3.1, CXCR6 inh 56.7*, EBI2 antag -3.5, CCR6 antagonist 5.5, m5-HT2A agonist 8.1 and CXCR6 antag conf 11.5.
`COc1cc2cnc(-c3ccccc3)c(C(=O)c3ccc(F)cc3)c2cc1OC` gave APJ antag 5.0, APJ ag 0.4, CXCR6 inh -0.5, EBI2 antag 8.6, CCR6 antagonist 14.2 and m5-HT2A agonist 4.5.
For C[C@H](CO)N1C[C@H](C)[C@@H](CN(C)Cc2ccc(Cl)c(Cl)c2)OCc2cnnn2CCCC1=O the results were CXCR6 inh 8.4, EBI2 antag -2.4 and m5-HT2A agonist -3.7.
`COc1cccc(-n2c(SCC(N)=O)nc3c([nH]c4ccccc43)c2=O)c1` gave APJ antag -2.5, APJ ag -4.0, CXCR6 inh 1.9, EBI2 antag -5.8, CCR6 antagonist 6.2 and m5-HT2A agonist 2.8.
Screening NC(=S)N/N=C/c1ncc(C(F)(F)F)cc1Cl returned APJ antag 58.1*, APJ ag -6.7, CXCR6 inh 60.7*, EBI2 antag 3.6, CCR6 antagonist 74.3*, m5-HT2A agonist -2.2 and CXCR6 antag conf 89.9*.
`COc1ccc(C(=O)/C=C/Sc2nc3ccccc3o2)cc1` gave APJ antag 1.1, APJ ag 3.1, CXCR6 inh 45.5*, EBI2 antag 36.4, CCR6 antagonist 61.8*, m5-HT2A agonist 10.3 and CXCR6 antag conf 44.6*.
For C/C(=N\NC(=O)C1COc2ccccc2O1)c1ccccn1 (centres undefined) the results were APJ antag 58.5*, APJ ag -7.6, CXCR6 inh 75.1*, EBI2 antag 1.2, CCR6 antagonist 77.8*, m5-HT2A agonist 2.8 and CXCR6 antag conf 68.3*.
Screening CC1CCC/C(=C\c2ccc(O)cc2)C1=O (centres undefined) returned APJ antag 5.6, APJ ag 0.4, CXCR6 inh -9.0, EBI2 antag 11.7, CCR6 antagonist 2.9 and m5-HT2A agonist -5.0.
For O=C(Nc1ccccc1SC(=O)c1ccccc1)c1ccccc1 the results were CXCR6 inh -12.3, EBI2 antag 10.8 and m5-HT2A agonist 7.6.
Nc1ncnc(N2CCOCC2)c1N was read as APJ antag -18.8, APJ ag -1.4, CXCR6 inh -1.9, EBI2 antag -7.3, CCR6 antagonist 11.5 and m5-HT2A agonist 3.9.
CCOC(=O)CC1C(=O)NCCN1C(=S)Nc1ccccc1 (centres undefined) was read as APJ antag -16.9, APJ ag 3.2, CXCR6 inh -6.4, EBI2 antag -5.6, CCR6 antagonist -6.5 and m5-HT2A agonist 8.6.
For CCOC(=O)c1c(NC(=O)CN(C)C2CCN(C)CC2)sc(C(=O)Nc2ccccc2)c1C the results were APJ antag 7.8, APJ ag -4.2, CXCR6 inh -6.7, EBI2 antag 3.2, CCR6 antagonist 12.3 and m5-HT2A agonist -1.9.
For O=C1c2cccc(O)c2C(=O)c2c(O)cc(CO)cc21 the results were APJ antag -134.8, APJ ag 1.7 and CCR6 antagonist 4.2.
`COc1cc(S(=O)(=O)NC2CCCC2)c(OC)cc1Cl` gave APJ antag 7.4, APJ ag -1.5, CXCR6 inh 46.2*, EBI2 antag -10.4, CCR6 antagonist 9.4, m5-HT2A agonist 1.8 and CXCR6 antag conf 5.0.
`Cc1ccc2c(Cl)cc(Cl)c(O)c2n1` gave CXCR6 inh 49.1*, EBI2 antag 30.3, CCR6 antagonist 96.5*, m5-HT2A agonist -3.8 and CXCR6 antag conf 69.9*.
`Cc1cc(NC(=O)CS(=O)c2cn(Cc3cccc(Cl)c3)c3ccccc23)no1` (centres undefined) gave CXCR6 inh 0.7, EBI2 antag 6.8 and m5-HT2A agonist -0.4.
`CC(=O)Nc1cccc(OCC(O)Cn2c(C)nc3ccccc32)c1` (centres undefined) gave APJ antag 16.0, APJ ag 2.8, CXCR6 inh 40.5*, EBI2 antag -4.3, CCR6 antagonist 17.5, m5-HT2A agonist -1.2 and CXCR6 antag conf 22.7.
COc1ccccc1NC(=O)CSc1c2c(nc3ccccc13)CCC2 was read as APJ antag 2.5, APJ ag -3.7, CXCR6 inh 1.5, EBI2 antag 5.2, CCR6 antagonist 4.5 and m5-HT2A agonist -0.9.
For CC(C)CNC(=O)C1(C)CCCCCN1Cc1ccccc1-c1ccccc1 (centres undefined) the results were CXCR6 inh 36.9*, EBI2 antag 10.2, m5-HT2A agonist -3.4 and CXCR6 antag conf 8.2.
For O=C(CSc1ccccn1)Nc1ccc(NC(=O)CSc2ccccn2)cc1 the results were APJ antag -9.0, APJ ag -0.1, CXCR6 inh 87.4*, EBI2 antag 8.6, CCR6 antagonist 9.8, m5-HT2A agonist 8.0 and CXCR6 antag conf 9.8.
`O=[N+]([O-])c1ccc(N/N=C/c2sc(N3CCOCC3)nc2-c2ccccc2)c(S(=O)(=O)Nc2ccccc2Cl)c1` gave CXCR6 inh 54.4*, EBI2 antag 15.4, CCR6 antagonist 58.2*, m5-HT2A agonist 3.5 and CXCR6 antag conf 59.7*.
Screening COc1ccc(C(=O)NC(=S)Nc2ccc([N+](=O)[O-])cc2C)cc1OC returned APJ antag 34.1, APJ ag -10.1, CXCR6 inh 49.9*, EBI2 antag 13.8, CCR6 antagonist 67.7*, m5-HT2A agonist 2.7 and CXCR6 antag conf 54.8*.
`CCCC(=O)N1CCCC1(C)C(=O)Nc1cc(OC)c(OC)c(OC)c1` (centres undefined) gave CXCR6 inh -5.0, EBI2 antag 1.6 and m5-HT2A agonist -4.0.
`COc1ccc(Cl)cc1Cn1c(C)c(C(=O)N(C)Cc2ccc(F)cc2)sc1=O` gave CXCR6 inh 2.4, EBI2 antag -0.1 and m5-HT2A agonist 5.9.
`O=C(Nc1ccc(Oc2ccccc2)cc1)c1csc([C@H]2C[C@H](O)[C@@H](CO)O2)n1` gave CXCR6 inh -10.8, EBI2 antag 10.1 and m5-HT2A agonist -4.6.
